# Results from ChEMBL document CHEMBL4152196, “Design, synthesis and biological evaluation of novel trimethylangelicin analogues targeting nuclear factor kB (NF-kB)” (Eur J Med Chem, 2018).
# The source made the active and inactive calls. No cut-off for these calls is given here.
# Key:
# Salmonella typhimurium [1] = assay: Genotoxicity in Salmonella typhimurium TA1535 assessed as revertant colonies at 50 uL/plate in presence of Sprague-Dawley rat S9 metabolic activation after 72 hrs by Ames test (reference value: 1); format: toxicity, organism-based; settings: salmonella enterica subsp. enterica serovar typhimurium
# Salmonella typhimurium [2] = assay: Genotoxicity in Salmonella typhimurium TA1535 assessed as revertant colonies at 100 uL/plate in absence of Sprague-Dawley rat S9 metabolic activation after 72 hrs by Ames test (reference value: 1); format: toxicity, organism-based; settings: salmonella enterica subsp. enterica serovar typhimurium
# Salmon testes DNA = assay: Induction of damage in salmon testes DNA at 100 uM in absence of 2.5 to 7.5 J/cm2 UVA irradiation by ethidium bromide dye-based agarose gel electrophoresis analysis; format: nucleic-acid assay; settings: salmonidae
# Salmonella typhimurium [3] = assay: Genotoxicity in Salmonella typhimurium TA97A assessed as revertant colonies at 5 uL/plate in absence of Sprague-Dawley rat S9 metabolic activation after 72 hrs by Ames test (reference value: 1); format: toxicity, organism-based; settings: salmonella enterica subsp. enterica serovar typhimurium
# Salmonella typhimurium [4] = assay: Genotoxicity in Salmonella typhimurium TA97A assessed as revertant colonies at 100 uL/plate in presence of Sprague-Dawley rat S9 metabolic activation after 72 hrs by Ames test (reference value: 1); format: toxicity, organism-based; settings: salmonella enterica subsp. enterica serovar typhimurium
# Salmonella typhimurium [5] = assay: Genotoxicity in Salmonella typhimurium TA98 assessed as revertant colonies at 100 uL/plate in absence of Sprague-Dawley rat S9 metabolic activation after 72 hrs by Ames test (reference value: 1); format: toxicity, organism-based; settings: salmonella enterica subsp. enterica serovar typhimurium
# Salmonella typhimurium [6] = assay: Genotoxicity in Salmonella typhimurium TA97A assessed as revertant colonies at 100 uL/plate in absence of Sprague-Dawley rat S9 metabolic activation after 72 hrs by Ames test (reference value: 1); format: toxicity, organism-based; settings: salmonella enterica subsp. enterica serovar typhimurium
# Salmonella typhimurium [7] = assay: Genotoxicity in Salmonella typhimurium TA100 assessed as revertant colonies at 100 uL/plate in presence of Sprague-Dawley rat S9 metabolic activation after 72 hrs by Ames test (reference value: 1); format: toxicity, organism-based; settings: salmonella enterica subsp. enterica serovar typhimurium
# Homo sapiens = organism: Homo sapiens; assay: Inhibition of NF-kappaB (unknown origin) assessed as decrease in NF-kappaB/DNA interaction at 12.5 to 100 uM using 32P-labeled target NF-kappaB double-stranded oligonucleotide after 30 mins by EMSA
# How it was run: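 Purified NF-κB p50 (0.1 µl/20 µl, 50 gsu) was combined with 0.25 ng of ³²P-labeled double-stranded NF-κB consensus oligonucleotide. Bound 30 min at room temperature, then run on 6% polyacrylamide in 0.25× TBE at 200 V. IC₅₀ is 50% inhibition of the complex.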
# Salmonella typhimurium [8] = assay: Genotoxicity in Salmonella typhimurium TA97A assessed as revertant colonies at 5 uL/plate in presence of Sprague-Dawley rat S9 metabolic activation after 72 hrs by Ames test (reference value: 1); format: toxicity, organism-based; settings: salmonella enterica subsp. enterica serovar typhimurium
# Salmonella typhimurium [9] = assay: Genotoxicity in Salmonella typhimurium TA98 assessed as revertant colonies at 1 uL/plate in absence of Sprague-Dawley rat S9 metabolic activation after 72 hrs by Ames test (reference value: 1); format: toxicity, organism-based; settings: salmonella enterica subsp. enterica serovar typhimurium
# Salmonella typhimurium [10] = assay: Genotoxicity in Salmonella typhimurium TA1535 assessed as revertant colonies at 100 uL/plate in presence of Sprague-Dawley rat S9 metabolic activation after 72 hrs by Ames test (reference value: 1); format: toxicity, organism-based; settings: salmonella enterica subsp. enterica serovar typhimurium
# IB3-1 [11] = assay: Inhibition of TNF-alpha induced IL-15 production in human IB3-1 cells at 1 uM preincubated for 5 hrs followed by TNF-alpha stimulation and measured after 24 hrs relative to control; format: functional
# How it was run: (§1)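 IB3-1 cells (CF patient, ΔF508/W1282X, adeno12/SV40-immortalized) grown in LHC-8 with 5% FBS, no gentamycin, 37°C/5% CO₂; 60% confluent monolayers seeded, compound added after 24 h, 5 h before 80 ng/ml TNF-α, then 24 h further incubation. Cytokines in supernatants measured by Bioplex 27-plex Luminex bead assay: beads, detection antibody, streptavidin–phycoerythrin, 30/30/10 min at room temperature.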
# Salmonella typhimurium [12] = assay: Genotoxicity in Salmonella typhimurium TA100 assessed as revertant colonies at 10 uL/plate in absence of Sprague-Dawley rat S9 metabolic activation after 72 hrs by Ames test (reference value: 1); format: toxicity, organism-based; settings: salmonella enterica subsp. enterica serovar typhimurium
# IB3-1 [13] = assay: Inhibition of TNF-alpha induced IL-17 production in human IB3-1 cells at 1 uM preincubated for 5 hrs followed by TNF-alpha stimulation and measured after 24 hrs relative to control; format: functional; how it was run: as §1
# Salmonella typhimurium [14] = assay: Genotoxicity in Salmonella typhimurium TA100 assessed as revertant colonies at 1 uL/plate in absence of Sprague-Dawley rat S9 metabolic activation after 72 hrs by Ames test (reference value: 1); format: toxicity, organism-based; settings: salmonella enterica subsp. enterica serovar typhimurium
# Salmonella typhimurium [15] = assay: Genotoxicity in Salmonella typhimurium TA1535 assessed as revertant colonies at 50 uL/plate in absence of Sprague-Dawley rat S9 metabolic activation after 72 hrs by Ames test (reference value: 1); format: toxicity, organism-based; settings: salmonella enterica subsp. enterica serovar typhimurium
# Salmonella typhimurium [16] = assay: Genotoxicity in Salmonella typhimurium TA98 assessed as revertant colonies at 5 uL/plate in presence of Sprague-Dawley rat S9 metabolic activation after 72 hrs by Ames test (reference value: 1); format: toxicity, organism-based; settings: salmonella enterica subsp. enterica serovar typhimurium
# Salmonella typhimurium [17] = assay: Genotoxicity in Salmonella typhimurium TA98 assessed as revertant colonies at 50 uL/plate in absence of Sprague-Dawley rat S9 metabolic activation after 72 hrs by Ames test (reference value: 1); format: toxicity, organism-based; settings: salmonella enterica subsp. enterica serovar typhimurium
# Salmonella typhimurium [18] = assay: Genotoxicity in Salmonella typhimurium TA97A assessed as revertant colonies at 10 uL/plate in presence of Sprague-Dawley rat S9 metabolic activation after 72 hrs by Ames test (reference value: 1); format: toxicity, organism-based; settings: salmonella enterica subsp. enterica serovar typhimurium
# Salmonella typhimurium [19] = assay: Genotoxicity in Salmonella typhimurium TA100 assessed as revertant colonies at 50 uL/plate in presence of Sprague-Dawley rat S9 metabolic activation after 72 hrs by Ames test (reference value: 1); format: toxicity, organism-based; settings: salmonella enterica subsp. enterica serovar typhimurium
# Salmonella typhimurium [20] = assay: Genotoxicity in Salmonella typhimurium TA1535 assessed as revertant colonies at 10 uL/plate in presence of Sprague-Dawley rat S9 metabolic activation after 72 hrs by Ames test (reference value: 1); format: toxicity, organism-based; settings: salmonella enterica subsp. enterica serovar typhimurium
# Salmonella typhimurium [21] = assay: Genotoxicity in Salmonella typhimurium TA98 assessed as revertant colonies at 10 uL/plate in absence of Sprague-Dawley rat S9 metabolic activation after 72 hrs by Ames test (reference value: 1); format: toxicity, organism-based; settings: salmonella enterica subsp. enterica serovar typhimurium
# IB3-1 [22] = assay: Inhibition of TNF-alpha induced IFN-gamma production in human IB3-1 cells at 1 uM preincubated for 5 hrs followed by TNF-alpha stimulation and measured after 24 hrs relative to control; format: functional; how it was run: as §1
# Salmonella typhimurium [23] = assay: Genotoxicity in Salmonella typhimurium TA97A assessed as revertant colonies at 10 uL/plate in absence of Sprague-Dawley rat S9 metabolic activation after 72 hrs by Ames test (reference value: 1); format: toxicity, organism-based; settings: salmonella enterica subsp. enterica serovar typhimurium
# Salmonella typhimurium [24] = assay: Genotoxicity in Salmonella typhimurium TA1535 assessed as revertant colonies at 5 uL/plate in presence of Sprague-Dawley rat S9 metabolic activation after 72 hrs by Ames test (reference value: 1); format: toxicity, organism-based; settings: salmonella enterica subsp. enterica serovar typhimurium
structure (smiles),measurement,setting,value
CCc1cc2c(C(C)C)cc(=O)oc2c2c(C)coc12,T/C,Salmonella typhimurium [1],1
same,T/C,Salmonella typhimurium [2],0.9
same,Activity,Salmon testes DNA,Not Active
same,T/C,Salmonella typhimurium [3],0.9
same,T/C,Salmonella typhimurium [4],1
same,T/C,Salmonella typhimurium [5],1.2
same,T/C,Salmonella typhimurium [6],1
same,T/C,Salmonella typhimurium [7],1.5
same,inhibition,Homo sapiens,Active
same,T/C,Salmonella typhimurium [8],1.1
same,T/C,Salmonella typhimurium [9],1.1
same,T/C,Salmonella typhimurium [10],0.8
same,inhibition at 1 µM,IB3-1 [11],> 20%
same,T/C,Salmonella typhimurium [12],0.8
same,inhibition at 1 µM,IB3-1 [13],> 20%
same,T/C,Salmonella typhimurium [14],0.8
same,T/C,Salmonella typhimurium [15],1
same,T/C,Salmonella typhimurium [16],0.6
same,T/C,Salmonella typhimurium [17],1.2
same,T/C,Salmonella typhimurium [18],1.2
same,T/C,Salmonella typhimurium [19],1.2
same,T/C,Salmonella typhimurium [20],1.2
same,T/C,Salmonella typhimurium [21],1.3
same,inhibition at 1 µM,IB3-1 [22],> 20%
same,T/C,Salmonella typhimurium [23],1.2
same,T/C,Salmonella typhimurium [24],0.9
